OX1R antag-1: antagonists of human orexin 1 receptor (OX1R); Orexin/Hypocretin receptor type 1 (Homo sapiens), O43613; 330,000 compounds, 1.8% hits; OX1R-expressing cells, FRET antagonist read-out; inhibition, % at 6.6 µM; in the data active = inhibition mostly above about 38%, no sharp cut-off; inactive = mostly below about 40%
Target sequence (O43613 whole entry, looked up): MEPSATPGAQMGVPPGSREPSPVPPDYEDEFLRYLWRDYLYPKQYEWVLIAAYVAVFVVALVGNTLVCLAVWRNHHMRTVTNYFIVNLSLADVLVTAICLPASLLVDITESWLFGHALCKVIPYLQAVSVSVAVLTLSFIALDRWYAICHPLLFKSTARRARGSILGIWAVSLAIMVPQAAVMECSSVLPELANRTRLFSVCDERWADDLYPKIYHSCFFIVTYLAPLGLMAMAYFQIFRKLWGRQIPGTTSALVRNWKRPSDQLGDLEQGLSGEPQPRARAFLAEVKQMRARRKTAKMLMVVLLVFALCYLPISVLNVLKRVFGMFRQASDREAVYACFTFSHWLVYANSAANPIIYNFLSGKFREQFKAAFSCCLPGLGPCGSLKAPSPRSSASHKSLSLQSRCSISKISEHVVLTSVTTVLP
OX1R antag-2: OX1R (HCRTR1) antagonists, primary screen, fluorescence, CHO/OX1R cells, Fluo-8 calcium, orexin A. Orexin/Hypocretin receptor type 1 (Homo sapiens), O43613. Fluo-8 calcium fluorescence. inhibition, % at 5 µM. 330,000 compounds, 0.43% hits. AID 434989, 2010;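 active = inhibition above its plate's threshold, mean inhibition of all tested compounds on the plate plus 3 SD, cut at about 37% in these data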
CHO parental Ca: ATP-evoked calcium signal inhibitors, parental CHO, primary screen, counter-screen for OX1R antagonist project, cell-based, fluorescence, Fluo-8 calcium dye; parental CHO-K1, ATP-induced calcium, Fluo-8 fluorescence; inhibition, % at 5.6 µM; 330,000 compounds, 0.63% hits;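 active = inhibition above that plate's mean sample inhibition plus 3 SD, cut at about 26% in these data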
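Test system: parental CHO cells; detection: calcium-sensitive Fluo-8 fluorescence; evaluation: percent inhibition of calcium signal; also added: ATP as calcium-mobilizing challenge; repeats: one well per compound; control set: ATP-challenged DMSO wells low, unchallenged DMSO wells high; compound: single nominal dose of 5.6 µM per compound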
OXTR potentiate: human OXTR potentiators, primary screen, fluorescence, CHO-OTR cells, Fluo-8 calcium; Fluo-8 calcium fluorescence, potentiator mode; 0% = oxytocin EC15, 100% = EC100; activation, % at 3 µM; 320,000 compounds, 0.061% hits;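 active = activation above that plate's cutoff, the mean activation of tested compounds plus 3 SD, cut at about 6.6% in these data, passing the limit was not always enough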
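test system = CHO-OTR cells, human receptor | compound = single-point 3.0 µM | schedule = 6 min compound pre-incubation at room temperature, 100 s kinetic read | signal = Fluo-8 no-wash calcium dye fluorescence, excitation 470-495 nm, emission 515-575 nm | repeats = single well per compound, singlicate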
V1R ag counter: agonists of human V1a receptor, primary screen, counter-screen for OXTR agonist project, fluorescence, CHO-V1R cells; activation, % at 3 µM; 320,000 compounds, 0.25% hits; Fluo-8 calcium fluorescence, agonist mode; 0% DMSO, 100% 3 nM vasopressin; AID 2797, 2010;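 active = activation above the mean activation of all tested compounds plus 3 SD, per screening run, cut at about 20% in these data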;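 also: signal is peak over basal fluorescence ratio across a 100 second FLIPR read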
OXTR agonist: human OXTR agonists, primary screen, fluorescence, CHO-OTR cells, Fluo-8 calcium; Fluo-8 calcium fluorescence; normalized: DMSO 0%, oxytocin 100%; Oxytocin receptor (Homo sapiens), P30559; AID 2435, 2010; 320,000 compounds, 0.32% hits; activation, % at 3 µM;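 active = activation above the mean of all tested compounds plus 3 SD, cutoff set per screening run, cut at about 20% in these data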;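 also: peak over basal fluorescence ratio from a 100 s FLIPR kinetic read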
OX1R HTRF conf: OX1R (HCRTR1) antagonists, confirmation, cell-based, HTRF; shares compounds with OX1R antag-1; OX1R-expressing cells, HTRF antagonist assay; inhibition, % at 6.6 µM; 1,800 compounds, 49% hits; in the data active = inhibition above about 55%;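 also: CHO cells expressing OX1R stimulated with orexin A at about EC80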
CHO-K1 HTRF: signal inhibition in parental CHO-K1 cells, counter-screen for OX1R antagonist project, cell-based, HTRF; shares compounds with OX1R antag-1; HTRF counterscreen; inhibition, % at 6.6 µM; 1,800 compounds, 48% hits; AID 493232, 2011; in the data active = inhibition above about 17%
Of the large screens only hits and unclear results are named; the others gave an inactive call (follow-up assays come after a bar, where shown). Shown are actives, neighbours in structure and some others; about 2.7% of the full set was active somewhere.

COc1ccccc1C(=O)Nc1ccnn1C1CCN(Cc2cnn(C)c2C)CC1	none
Cc1ccnc(Sc2ccc([N+](=O)[O-])cn2)n1	OX1R antag-1 77 | OX1R HTRF conf 71 | CHO-K1 HTRF 71
NS(=O)(=O)c1ccc(NC(=S)Nc2nn(Cc3ccc(Cl)cc3Cl)cc2Cl)cc1	none
C[C@]12c3[nH]c4ccc(Cl)cc4c3CCN1C(=O)[C@@H](CC(=O)NCc1ccco1)C[C@@H]2C(=O)N1CCCCC1	none (no result: OXTR potentiate, V1R ag counter, OXTR agonist)
CCOCC(=O)N1CCN(c2ccc([N+](=O)[O-])cc2)CC1	OX1R antag-1 83 | OX1R HTRF conf inactive | CHO-K1 HTRF 29
O=C(Nc1ccc(N2CCOCC2)cc1)c1ccc([N+](=O)[O-])o1	OX1R antag-1 94.8 | OX1R HTRF conf inactive | CHO-K1 HTRF inactive
O=C(N/N=C/c1ccc([N+](=O)[O-])s1)c1ccccc1	OX1R antag-1 107.3 | OX1R HTRF conf inactive | CHO-K1 HTRF 51.8
O=S(=O)(NN=C1CCCCCC1)c1ccccc1	none
COC(=O)c1c(NC(=O)Cc2ccccc2)sc2c1CCN(C(C)C)C2	none
CN(CCO)c1ccc([N+](=O)[O-])cc1C(=O)O	OX1R antag-1 80 | OX1R HTRF conf inactive | CHO-K1 HTRF 25
COc1cc([N+](=O)[O-])c(C(=O)N2CCOCC2)c([N+](=O)[O-])c1	OX1R antag-1 94 | OX1R HTRF conf inactive | CHO-K1 HTRF 42
C=CCNC(=S)N1CCN(Cc2ccc3c(c2)OCO3)CC1	none
CCOC(=O)N1CCN(S(=O)(=O)c2cccc3nsnc23)CC1	OX1R antag-1 82.2 | OX1R HTRF conf inactive | CHO-K1 HTRF 38.8
O=C(Nc1nc2nc(-c3ccccc3)cc(-c3ccccc3)n2n1)c1ccco1	OX1R antag-1 80 | OX1R HTRF conf inactive | CHO-K1 HTRF inactive
O=c1c2ccccc2sc2ccc(Cl)cc12	none
CCNC(=O)N(C)C[C@H]1N[C@@](Cc2ccccc2)(C(=O)OC)[C@H]2C(=O)N(C)C(=O)[C@@H]12	none
CCCc1cc(C(=O)N(C)CC(=O)Nc2ccc(OCC)c(OCC)c2)sc1C	none
O=C(Nc1ccc2oc(-c3ccccc3)nc2c1)C1CCCO1 (stereo unspecified)	OX1R antag-1 98 | OX1R HTRF conf inactive | CHO-K1 HTRF inactive
Cc1ccc(C2=NCCn3nc4cc(C(F)(F)F)ccc4c32)cc1	none
CC/C(C)=N\N=C\c1c(O)n(CC)c2cc(C3=NNC(=O)CC3)ccc12	OX1R antag-1 88.2 | OX1R HTRF conf inactive | CHO-K1 HTRF inactive
COc1cc(CCC(=O)N2CCN(c3ccc([N+](=O)[O-])cc3)CC2)cc(OC)c1OC	none
Cc1cccnc1NC(=S)Nc1ccc(Br)cc1Cl	none
CCOC(=O)c1c(=O)n(O)c2ccc(OC)cc2[n+]1[O-]	OX1R antag-1 118 | OX1R HTRF conf inactive | CHO-K1 HTRF 62
Cc1cc(C)c(C(=O)N2CCC(N3CCC(C(=O)NC(C)C)CC3)CC2)o1	none
CCN(CC)c1ccc(NC(=O)c2cc3ccccc3o2)c(C)c1	OX1R antag-1 79.7 | OX1R HTRF conf 58.5 | CHO-K1 HTRF inactive
O=C(O)CNc1ncccc1[N+](=O)[O-]	OX1R antag-1 active | OX1R HTRF conf inactive | CHO-K1 HTRF 46
COCCN(C(=O)CSc1nc2ccc(OC)cc2[nH]1)c1c(N)n(Cc2ccccc2)c(=O)[nH]c1=O	OX1R antag-1 90 | OX1R HTRF conf inactive | CHO-K1 HTRF inactive
COc1ccc(OCCSc2nnc(CCNC(=O)c3ccc(Cl)c(Cl)c3)n2C)cc1	none
Cc1cc(NC(=O)COC(=O)C2CC(=O)N(c3ccccc3Cl)C2)no1 (stereo unspecified)	none
COc1cccc(N=Nc2c(=O)[nH]n3c(=O)cc(C)[nH]c23)c1	OX1R antag-1 107 | OX1R HTRF conf inactive | CHO-K1 HTRF 48
COCC(C)NC(=O)c1ccc2c(c1)S(=O)(=O)c1ccccc1C2=O (stereo unspecified)	OX1R antag-1 109.2 | OX1R HTRF conf inactive | CHO-K1 HTRF 55.2
Cc1[nH]n(-c2ccccc2)c(=O)c1/C=N/Nc1nncc(-c2ccccc2)n1	OX1R antag-1 80 | OX1R HTRF conf inactive | CHO-K1 HTRF inactive
c1csc(-c2nnc(-c3ccc(N4CCOCC4)cc3)o2)c1	OX1R antag-1 77 | OX1R HTRF conf 83 | CHO-K1 HTRF inactive
CCOc1ccc(/C=N/NC(=O)c2ccccc2C)cc1CN1CC2CC(C1)c1cccc(=O)n1C2 (stereo unspecified)	none
CCN1C(=O)/C(=C/c2cc(C)n(C)c2C)SC1=Nc1ccc(OC)cc1	OX1R antag-1 126.8 | OX1R HTRF conf inactive | CHO-K1 HTRF inactive
O=C(CN1C(=O)S/C(=C/c2cccnc2)C1=O)N1CCOCC1	OX1R antag-1 112.4 | OX1R HTRF conf inactive | CHO-K1 HTRF 72.4
CC1(C)C(=O)CC[C@@]2(C)[C@H]1CC[C@@]1(C)CC3=C(CC[C@@H]12)[C@@]1(C)CCC(=O)C(C)(C)[C@@H]1CC3	none
CCCCNC(=S)NCC(c1ccccc1)c1c[nH]c2ccccc12 (stereo unspecified)	none
S=c1[nH]nc(Cc2sc(-c3ccccc3)nc2-c2ccccc2)o1	OX1R antag-1 78 | OX1R HTRF conf inactive | CHO-K1 HTRF 22
Cc1ccc2c(ccc[n+]2CC(=O)c2ccccc2)c1	OX1R antag-1 84 | OX1R HTRF conf inactive | CHO-K1 HTRF 40
CCCN(CC(=O)Nc1cc(Cl)ccc1Cl)C(=O)c1ccccc1SCC(=O)N1CCCC1	none
CC(=O)NCCNC(=O)c1ccc2c(c1)S(=O)(=O)c1ccccc1C2=O	OX1R antag-1 86.1 | OX1R HTRF conf inactive | CHO-K1 HTRF 85.3
Cc1ccc(S(=O)(=O)N2CCN(c3ccccc3)CC2)s1	none
Cn1ccnc1Sc1cc(NCCCO)c([N+](=O)[O-])c2nonc12	OX1R antag-1 83 | OX1R HTRF conf inactive | CHO-K1 HTRF 78
O=C(Nc1cccnc1)c1cnc2ccccc2n1	OX1R antag-1 109 | OX1R HTRF conf inactive | CHO-K1 HTRF 45
Cc1ccc(C(=O)O)cc1N1C(=O)c2cccc3c([N+](=O)[O-])ccc(c23)C1=O	none
